In ChEMBL document CHEMBL1123413, “Synthesis and biological evaluation of 1-(1,2-benzisothiazol-3-yl)- and (1,2-benzisoxazol-3-yl)piperazine derivatives as potential antipsychotic agents” (J Med Chem, 1986):

What was measured:
Rattus norvegicus [1] = species on record: Rattus norvegicus; assay: Inhibition of conditioned avoidance response (CAR); type: functional
Procedure, shortened: (§1)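 Rats trained to avoid an electric shock, test compound given orally, and block of the conditioned avoidance response scored. ED50 (mg/kg, po) with fiducial limits by the method of Berkson.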

[2] = molecular target: T1, Adrenergic receptor alpha-1 (Rattus norvegicus, UniProt P15823+P23944+P43140)
T1 sequence (P15823 whole entry): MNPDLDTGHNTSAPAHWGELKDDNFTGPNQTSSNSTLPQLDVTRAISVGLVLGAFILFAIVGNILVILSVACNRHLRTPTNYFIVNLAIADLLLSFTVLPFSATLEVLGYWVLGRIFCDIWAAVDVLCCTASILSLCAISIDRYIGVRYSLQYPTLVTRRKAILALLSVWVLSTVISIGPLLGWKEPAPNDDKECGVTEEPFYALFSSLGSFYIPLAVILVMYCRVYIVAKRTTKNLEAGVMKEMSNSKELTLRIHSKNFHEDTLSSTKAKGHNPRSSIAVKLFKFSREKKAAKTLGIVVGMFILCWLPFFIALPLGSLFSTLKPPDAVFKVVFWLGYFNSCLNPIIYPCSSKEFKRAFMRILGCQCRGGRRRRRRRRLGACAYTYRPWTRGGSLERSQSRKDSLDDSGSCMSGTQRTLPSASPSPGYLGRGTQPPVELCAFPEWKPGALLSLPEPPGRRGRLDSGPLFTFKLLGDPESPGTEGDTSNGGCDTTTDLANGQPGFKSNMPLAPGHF
T1 sequence (P23944 whole entry): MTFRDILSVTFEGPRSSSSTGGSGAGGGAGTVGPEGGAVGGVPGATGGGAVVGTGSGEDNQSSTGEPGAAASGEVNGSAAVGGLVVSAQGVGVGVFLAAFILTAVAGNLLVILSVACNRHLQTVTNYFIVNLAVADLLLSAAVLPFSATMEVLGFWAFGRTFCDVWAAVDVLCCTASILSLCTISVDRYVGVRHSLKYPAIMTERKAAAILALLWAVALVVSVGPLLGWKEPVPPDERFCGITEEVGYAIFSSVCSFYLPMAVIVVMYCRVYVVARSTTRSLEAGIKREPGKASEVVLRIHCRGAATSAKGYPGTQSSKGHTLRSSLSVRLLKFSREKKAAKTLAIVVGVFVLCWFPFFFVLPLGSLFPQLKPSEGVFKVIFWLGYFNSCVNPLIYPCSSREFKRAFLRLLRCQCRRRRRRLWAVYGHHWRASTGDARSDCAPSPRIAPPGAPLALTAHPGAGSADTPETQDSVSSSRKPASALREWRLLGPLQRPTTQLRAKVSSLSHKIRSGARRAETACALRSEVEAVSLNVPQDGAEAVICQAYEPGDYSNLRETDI
T1 sequence (P43140 whole entry): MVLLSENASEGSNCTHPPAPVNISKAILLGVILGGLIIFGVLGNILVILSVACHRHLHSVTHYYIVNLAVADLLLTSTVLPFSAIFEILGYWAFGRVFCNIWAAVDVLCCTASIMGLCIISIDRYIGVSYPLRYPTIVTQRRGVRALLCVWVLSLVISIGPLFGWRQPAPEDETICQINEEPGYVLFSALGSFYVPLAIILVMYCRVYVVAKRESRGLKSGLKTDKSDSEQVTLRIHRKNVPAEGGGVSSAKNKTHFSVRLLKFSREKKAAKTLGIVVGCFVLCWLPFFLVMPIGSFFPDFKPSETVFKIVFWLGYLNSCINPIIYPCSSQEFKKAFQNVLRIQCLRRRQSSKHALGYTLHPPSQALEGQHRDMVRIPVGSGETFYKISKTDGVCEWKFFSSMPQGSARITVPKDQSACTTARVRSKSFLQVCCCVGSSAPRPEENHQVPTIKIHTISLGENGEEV

D(2) dopamine receptor = D(2) dopamine receptor (Rattus norvegicus, UniProt P61169); assay: In vitro affinity for rat striatal Dopamine receptor D2 labeled with [3H]spiperone
D(2) dopamine receptor, sequence (P61169 whole entry): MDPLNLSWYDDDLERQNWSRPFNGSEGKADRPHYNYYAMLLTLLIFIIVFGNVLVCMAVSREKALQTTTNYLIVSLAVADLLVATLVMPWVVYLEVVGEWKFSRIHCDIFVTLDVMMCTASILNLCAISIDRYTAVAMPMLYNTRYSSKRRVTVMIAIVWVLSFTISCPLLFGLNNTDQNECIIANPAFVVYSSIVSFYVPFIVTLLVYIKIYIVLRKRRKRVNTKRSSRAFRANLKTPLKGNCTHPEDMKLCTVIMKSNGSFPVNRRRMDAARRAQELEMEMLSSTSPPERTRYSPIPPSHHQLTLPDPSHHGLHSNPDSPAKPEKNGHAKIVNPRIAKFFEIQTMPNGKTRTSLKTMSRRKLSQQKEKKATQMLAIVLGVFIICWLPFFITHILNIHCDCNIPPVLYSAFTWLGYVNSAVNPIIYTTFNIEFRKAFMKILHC

Mus musculus [3] = assay: Compound was tested for inhibition of norepinephrine lethality in mouse when administered perorally; type: functional; conditions: po
Procedure, shortened: (§2)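 Groups of 10 nonfasted male mice dosed orally with test compound (initial 100 mg/kg) or vehicle (distilled H2O or 0.5% methocel). Active compounds retested at lower doses, 10 mice/dose, for dose response. ED50 by Berkson's method.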

Mus musculus [4] = assay: Compound was tested for inhibition of spontaneous motor activity in mouse when administered perorally; type: functional; conditions: po
[5] = Lethal dose after peroral administration in mouse; type: toxicity, organism-based; conditions: in vivo, po
Rattus norvegicus [6] = species on record: Rattus norvegicus; assay: Compound was tested for the inhibition of apomorphine-induced stereotype; type: functional
Procedure, shortened: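 In rats, oral test compound was scored for block of apomorphine-induced stereotypy as an in vivo dopamine-system measure. ED50 (mg/kg, po) and fiducial limits by Berkson's method.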

Rattus norvegicus [7] = species on record: Rattus norvegicus; assay: Compound was tested for its ability to induce catalepsy in rats.; type: functional
Procedure, shortened: (§3)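 Catalepsy was induced in rats with orally dosed compound as a predictor of extrapyramidal liability. ED50 (mg/kg, po) with fiducial limits by Berkson's method.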

Rattus norvegicus [8] = assay: Compound was tested for inhibition of spontaneous motor activity in rat when administered perorally; type: functional; conditions: po
Mus musculus [9] = species on record: Mus musculus; assay: Oral effective dose against norepinephrine-induced lethality in mouse; type: functional; procedure, shortened: as §2
Rattus norvegicus [10] = species on record: Rattus norvegicus; assay: Oral effective dose against hexobarbatial potentiation in rat; type: functional
Procedure, shortened: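 Hexobarbital sodium (40 mg/kg, ip) was given to nonfasted male rats 15, 30, 60 or 120 min after test drug, or 15 min after vehicle (distilled H2O or 0.5% methocel). Loss of righting reflex of 1-min duration was scored over about 10–15 min. Dose response at peak-effect time used 10 rats/dose; ED50 and fiducial limits by Berkson.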

Rattus norvegicus [11] = species on record: Rattus norvegicus; assay: Oral effective dose against spontaneous motor activity in rat; type: functional
Mus musculus [12] = species on record: Mus musculus; assay: Oral effective dose against physostigmine-induced lethality in mouse; type: functional
Procedure, shortened: as §2, with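 “methocel). At 30 min, physostigmine given ip at 1.25 mg/kg, and lethality followed for up to 1 h.” for “methocel).”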

Mus musculus [13] = species on record: Mus musculus; assay: Oral effective dose against spontaneous motor activity in mouse; type: functional
Rattus norvegicus [14] = species on record: Rattus norvegicus; assay: Oral effective dose against ethanol potentiation in rat; type: functional
Procedure, shortened: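 Nonfasted male rats received test drug or vehicle (distilled H2O or 0.5% methocel). EtOH (10 mL of 20% solution/kg, ip) followed at 15, 30, 60 or 120 min post-drug; the vehicle group got it at 15 min. Rats were watched about 10–15 min for loss of righting reflex lasting 1 min. Dose response at peak time used 10/dose; ED50 by Berkson.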

[15] = molecular target: Gamma-aminobutyric acid receptor subunit gamma-1 (Rattus norvegicus, UniProt P23574); assay: Inhibition of [3H]muscimol binding to Gamma-aminobutyric acid (GABA-A) receptor
Gamma-aminobutyric acid receptor subunit gamma-1, sequence (P23574 whole entry): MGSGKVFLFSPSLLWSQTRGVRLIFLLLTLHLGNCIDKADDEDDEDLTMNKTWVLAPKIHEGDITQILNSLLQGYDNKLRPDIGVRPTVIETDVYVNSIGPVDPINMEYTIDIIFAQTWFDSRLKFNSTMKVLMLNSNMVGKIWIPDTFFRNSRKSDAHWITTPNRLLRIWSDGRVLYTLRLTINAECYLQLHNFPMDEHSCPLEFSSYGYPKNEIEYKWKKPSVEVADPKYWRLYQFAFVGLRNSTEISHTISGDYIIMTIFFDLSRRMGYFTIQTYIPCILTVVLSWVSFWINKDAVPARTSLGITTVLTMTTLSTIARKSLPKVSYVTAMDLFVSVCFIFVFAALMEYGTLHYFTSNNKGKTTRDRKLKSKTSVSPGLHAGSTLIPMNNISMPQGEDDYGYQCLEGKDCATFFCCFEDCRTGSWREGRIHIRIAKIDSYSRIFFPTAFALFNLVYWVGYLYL

Rattus norvegicus [16] = species on record: Rattus norvegicus; assay: Compound was tested for inhibition of conditioned avoidance response (CAR ); type: functional; procedure, shortened: as §1
Rattus norvegicus [17] = species on record: Rattus norvegicus; assay: Compound was tested for its ability to induce catalepsy in rats; type: functional; procedure, shortened: as §3

IC50 [2] [nM] | IC50 (D(2) dopamine receptor) [nM] | Compound | ED50 (Rattus norvegicus [1]) [mg/kg] | also measured
 |  | CN(C)CCCN1c2ccccc2Sc2ccc(Cl)cc21 [CHLORPROMAZINE] |  | ED50 (Mus musculus [3]): 2.72 mg/kg; ED50 (Mus musculus [4]): 3.6 mg/kg; LD50 [5]: 250 mg/kg; ED50 (Rattus norvegicus [6]): 9.6 mg/kg; ED50 (Rattus norvegicus [7]): 4.1 mg/kg; ED50 (Rattus norvegicus [8]): 17.2 mg/kg
 | 64 | CC1CN(CCCCN2C(=O)CC3(CCCC3)CC2=O)CCN1c1nsc2ccccc12 (configuration not stated) | > 100 | 
33 | 440 | O=C1CSC(=O)N1CCCCN1CCN(c2noc3ccc(Cl)cc23)CC1 | > 100 | 
 | 235 | O=C1CC2(CCCC2)CC(=O)N1CCCCN1CCCN(c2nsc3ccccc23)CC1 | > 100 | 
 |  | CSc1ccc2c(c1)N(CCC1CCCCN1C)c1ccccc1S2 (configuration not stated) [THIORIDAZINE] |  | LD50 [5]: 250 mg/kg; ED50 (Mus musculus [9]): 2.2 mg/kg; ED50 (Rattus norvegicus [6]): 280 mg/kg; ED50 (Rattus norvegicus [10]): 27.3 mg/kg; ED50 (Rattus norvegicus [11]): 33 mg/kg; ED50 (Mus musculus [12]): 45 mg/kg; ED50 (Mus musculus [13]): 12.8 mg/kg; ED50 (Rattus norvegicus [14]): 56 mg/kg; IC50 [15]: > 1000 nM
5 | 59 | O=C1CC2(CCCC2)CC(=O)N1CCCCN1CCN(c2noc3cc(Cl)ccc23)CC1 | 26 | 
46 | 360 | O=C1CC2(CCCC2)CC(=O)N1CCCCN1CCN(c2noc3ccc(Cl)cc23)CC1 | > 100 | 
454 | 145 | O=C1CC2(CCCC2)CC(=O)N1CCCCN1CCN(c2nc3ccccc3s2)CC1 | > 100 | 
9 | 42 | Cl.O=C1SC2(CCCC2)C(=O)N1CCCCN1CCN(c2nsc3ccccc23)CC1 |  | ED50 (Rattus norvegicus [16]): 11.6 mg/kg; ED50 (Rattus norvegicus [7]): 45 mg/kg
5 | 69 | O=C(CCCN1CCN(c2noc3ccccc23)CC1)c1ccc(F)cc1 | 5.8 | ED50 (Rattus norvegicus [17]): 39.9 mg/kg
9 | 55 | CCCC1(C)CC(=O)N(CCCCN2CCN(c3nsc4ccccc34)CC2)C(=O)C1.Cl |  | ED50 (Rattus norvegicus [16]): 24.3 mg/kg
3 | 145 | O=C1CC2(CCCC2)CC(=O)N1CCCN1CCN(c2nsc3ccccc23)CC1 | > 100 | 
2 | 2 | OC(CCCN1CCN(c2nsc3ccccc23)CC1)c1ccc(F)cc1 (configuration not stated) | 2.4 | ED50 (Rattus norvegicus [17]): 5 mg/kg

Compound | IC50 [2] [nM] | IC50 (D(2) dopamine receptor) [nM] | ED50 (Rattus norvegicus [1]) [mg/kg] | also measured
Cl.c1ccc2c(N3CCNCC3)nsc2c1 | 510 | > 1000 | > 100 | 
